Values after ≈ are worked out from the molar mass of the structure shown. Active and inactive are the calls of the source. The calls are words filed in the database; no cut-off is given here. Starred links: 1 amine or outer side, 2 acyl side, 3 side chain; linkers in the order of their positions; H or OH if unused. Non-standard residues stand in square brackets, D forms with d. Residues, ends and D or L forms follow the SMILES beside them. ξ: configuration not given here. *: point of attachment. Pheψ(R-CH(OH)CH2N)Pro = O=C([C@@H]1CCCN1C[C@@H](O)[C@H](Cc1ccccc1)N[*:1])[*:2]; Pheψ(R-CHOHCH2N)ξPro = O=C(C1CCCN1C[C@@H](O)[C@H](Cc1ccccc1)N[*:1])[*:2]; Phe(3-Ph) = N[C@@H](Cc1cccc(-c2ccccc2)c1)C(=O)O; Bip = N[C@@H](Cc1ccc(-c2ccccc2)cc1)C(=O)O; 2Nal = N[C@@H](Cc1ccc2ccccc2c1)C(=O)O; hPhe = N[C@@H](CCc1ccccc1)C(=O)O; Boc = CC(C)(C)OC(=O)*
Key:
[1] = target: Human immunodeficiency virus type 1 protease (Human immunodeficiency virus 1, UniProt Q72874); assay: Binding affinity to HIV protease
In short: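 Continuous fluorometric assay of HIV protease (6.2 nM enzyme) at pH 6.4 with substrate AntThrIleNlePhe(p-NO2)GlnArgNH2. Ki derived assuming pure competitive tight-binding inhibition, by nonlinear least-squares fit to Morrison's tight-binding equation.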

[2] = system: CCRF-CEM; assay: Compound was evaluated for the inhibition of HIV infected CEM cells.; type: functional, Homo sapiens
In short: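 CEM (CD4+ lymphocyte line) cultures infected with HTLV-IIIb at MOI 0.1. Compound added 1 h before inoculation; peptides re-dosed days 2 and 5 post-infection. Virus-induced CPE quantitated at day 7 by formazan dye. Controls were untreated, infected and compound-only cells. EC50 for 50% CPE inhibition by linear regression. AZT positive control.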

[3] = system: Simian immunodeficiency virus; assay: Compound was evaluated for the inhibition of SIV induced syncytia formation; type: functional, organism-based
In short: (§1)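 CEM×174 cells pretreated 30 min with serial 2-fold inhibitor dilutions, then infected with cell-free SIVmac251. Fresh inhibitor added at 48 h. CPE scored as multinucleated giant cell appearance after 7-day incubation. IC50 is the concentration giving 50% CPE inhibition versus infected controls. AZT positive control.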

[4] = system: CCRF-CEM; assay: Compound was evaluated at highest concentration (>10 uM) for the inhibition of HIV infected CEM cells; NA = not active; type: functional, cell-based; conditions: Homo sapiens
In short: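 CEM (CD4+ lymphocyte) cells infected with HTLV-IIIb at MOI 0.1; compound added 1 h before inoculation, with extra doses on days 2 and 5 for metabolically unstable compounds such as peptides. Virus-induced CPE read at day 7 by formazan dye.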

[5] = system: Simian immunodeficiency virus; assay: Compound was evaluated at highest concentration (>10 syncytia formation; NA = not active; type: functional, organism-based; in short: as §1

Compound | Ki [1] [nM] | also measured
CC[C@H](C)[C@H](NC(=O)C1CCCN1C[C@@H](O)[C@H](Cc1ccccc1)NC(=O)[C@H](CC(N)=O)NC(=O)OC(C)(C)C)C(=O)N[C@H](C(=O)OC)C(C)C (stereo partly drawn) | 440 | –
CC[C@H](C)[C@H](NC(=O)C1CCCN1C[C@@H](O)[C@H](Cc1ccccc1)NC(=O)[C@H](CC(N)=O)NC(=O)OCc1ccccc1)C(=O)N[C@@H](Cc1ccccc1)C(=O)OC (stereo partly drawn) | 1.7 | EC50 [2]: 0.6 µg/mL (≈ 0.749 µM); IC50 [3]: 8000 nM
CC[C@H](C)[C@H](NC(=O)C1CCCN1C[C@@H](O)[C@H](Cc1ccccc1)NC(=O)[C@H](CC(N)=O)NC(=O)[C@H](CC(C)C)NC(=O)[C@H](CO)NC(C)=O)C(=O)N[C@@H](Cc1ccccc1)C(=O)OC (stereo partly drawn) (Ac-SLN[Pheψ(R-CHOHCH2N)ξPro]IF-OMe) | 0.67 | –
CC[C@H](C)[C@H](NC(=O)C1CCCN1C[C@@H](O)[C@H](Cc1ccccc1)NC(=O)[C@H](CC(N)=O)NC(=O)OCc1ccccc1)C(=O)N[C@@H](Cc1ccc2ccccc2c1)C(=O)OC (stereo partly drawn) | 1.9 | –
CC[C@H](C)[C@H](NC(=O)C1CCCN1C[C@@H](O)[C@H](Cc1ccccc1)NC(=O)[C@H](CC(N)=O)NC(=O)[C@H](CC(C)C)NC(=O)[C@H](CO)NC(C)=O)C(=O)N[C@@H](Cc1c[nH]c2ccccc12)C(=O)OC (stereo partly drawn) (Ac-SLN[Pheψ(R-CHOHCH2N)ξPro]IW-OMe) | 3.6 | –
CC[C@H](C)[C@H](NC(=O)C1CCCN1C[C@@H](O)[C@H](Cc1ccccc1)NC(=O)[C@H](CC(N)=O)NC(=O)c1ccc2ccccc2n1)C(=O)N[C@@H](Cc1ccccc1)C(=O)OC (stereo partly drawn) | 0.4 | –
CC[C@H](C)[C@H](NC(=O)C1CCCN1C[C@@H](O)[C@H](Cc1ccccc1)NC(=O)[C@H](CC(N)=O)NC(=O)[C@H](Cc1c(I)cc(O)cc1I)NC(=O)OC(C)(C)C)C(=O)N[C@H](C(=O)OC)C(C)C (stereo partly drawn) | 131 | –
CC[C@H](C)[C@H](NC(=O)C1CCCN1C[C@@H](O)[C@H](Cc1ccccc1)NC(=O)[C@H](CC(N)=O)NC(=O)[C@H](CCc1ccccc1)NC(=O)OC(C)(C)C)C(=O)N[C@H](C(=O)OC)C(C)C (stereo partly drawn) (Boc-[hPhe]N[Pheψ(R-CHOHCH2N)ξPro]IV-OMe) | 20 | –
CC[C@H](C)[C@H](NC(=O)[C@@H]1CCCN1C[C@@H](O)[C@H](Cc1ccccc1)NC(=O)[C@H](CC(N)=O)NC(=O)c1ccc2ccccc2n1)C(=O)N[C@@H](Cc1ccccc1)C(=O)OC | 0.1 | –
CC[C@H](C)[C@H](NC(=O)C1CCCN1C[C@@H](O)[C@H](Cc1ccccc1)NC(=O)[C@H](CC(N)=O)NC(=O)c1ccc2ccccc2n1)C(=O)N[C@H](C(=O)OC)C(C)C (stereo partly drawn) | 2.5 | –
CC[C@H](C)[C@H](NC(=O)C1CCCN1C[C@@H](O)[C@H](Cc1ccccc1)NC(=O)[C@H](CC(N)=O)NC(=O)[C@H](CC(C)C)NC(=O)[C@H](CO)NC(C)=O)C(=O)N[C@H](C(=O)OC)C(C)C (stereo partly drawn) (Ac-SLN[Pheψ(R-CHOHCH2N)ξPro]IV-OMe) | 0.6 | Inhibition [4]: inactive; IC50 [5]: Not Active
CC[C@H](C)[C@H](NC(=O)C1CCCN1C[C@@H](O)[C@H](Cc1ccccc1)NC(=O)[C@H](CC(N)=O)NC(=O)c1ccc2ccccc2n1)C(=O)N[C@@H](Cc1ccccc1)C(=O)NC (stereo partly drawn) | 0.8 | EC50 [2]: 0.13 µg/mL (≈ 0.158 µM); IC50 [3]: 4000 nM
CC[C@H](C)[C@H](NC(=O)C1CCCN1C[C@@H](O)[C@H](Cc1ccccc1)NC(=O)[C@H](CC(N)=O)NC(=O)c1ccc2ccccc2n1)C(=O)N[C@@H](Cc1ccc2ccccc2c1)C(=O)OC (stereo partly drawn) | 0.5 | –
CC[C@H](C)[C@H](NC(=O)C1CCCN1C[C@@H](O)[C@H](Cc1ccccc1)NC(=O)[C@H](CC(N)=O)NC(=O)[C@H](CC(C)C)NC(=O)[C@H](CO)NC(C)=O)C(=O)N[C@@H](CCc1ccccc1)C(=O)OC (stereo partly drawn) (Ac-SLN[Pheψ(R-CHOHCH2N)ξPro]I[hPhe]-OMe) | 1.26 | –
CC[C@H](C)[C@H](NC(=O)C1CCCN1C[C@@H](O)[C@H](Cc1ccccc1)NC(=O)[C@H](CC(N)=O)NC(=O)OCc1ccccc1)C(=O)N[C@@H](Cc1ccccc1)C(=O)NC (stereo partly drawn) | 1.5 | EC50 [2]: 0.3 µg/mL (≈ 0.375 µM); IC50 [3]: 4000 nM
CC[C@H](C)[C@H](NC(=O)C1CCCN1C[C@@H](O)[C@H](Cc1ccccc1)NC(=O)[C@H](CC(N)=O)NC(=O)[C@H](CC(C)C)NC(C)=O)C(=O)N[C@H](C(=O)OC)C(C)C (stereo partly drawn) (Ac-LN[Pheψ(R-CHOHCH2N)ξPro]IV-OMe) | 4 | –
CC[C@H](C)[C@H](NC(=O)C1CCCN1C[C@@H](O)[C@H](Cc1ccccc1)NC(=O)[C@H](CC(N)=O)NC(=O)[C@H](Cc1ccc(-c2ccccc2)cc1)NC(=O)OC(C)(C)C)C(=O)N[C@H](C(=O)OC)C(C)C (stereo partly drawn) (Boc-[Bip]N[Pheψ(R-CHOHCH2N)ξPro]IV-OMe) | 14 | –
CC[C@H](C)[C@H](NC(=O)[C@@H]1CCCN1C[C@@H](O)[C@H](Cc1ccccc1)NC(=O)[C@H](CC(N)=O)NC(=O)OCc1ccccc1)C(=O)N[C@@H](Cc1ccccc1)C(=O)OC | 1 | EC50 [2]: 0.31 µg/mL (≈ 0.387 µM); IC50 [3]: 4000 nM
CC[C@H](C)[C@H](NC(=O)C1CCCN1C[C@@H](O)[C@H](Cc1ccccc1)NC(=O)[C@H](CC(N)=O)NC(=O)[C@H](Cc1ccc2ccccc2c1)NC(=O)OC(C)(C)C)C(=O)N[C@H](C(=O)OC)C(C)C (stereo partly drawn) (Boc-[2Nal]N[Pheψ(R-CHOHCH2N)ξPro]IV-OMe) | 7.8 | –
CC[C@H](C)[C@H](NC(=O)C1CCCN1C[C@@H](O)[C@H](Cc1ccccc1)NC(=O)[C@H](CC(N)=O)NC(=O)OCc1ccccc1)C(=O)N[C@H](C(=O)OC)C(C)C (stereo partly drawn) | 9.7 | –
CC[C@H](C)[C@H](NC(=O)[C@@H]1CCCN1C[C@@H](O)[C@H](Cc1ccccc1)NC(=O)[C@H](CC(N)=O)NC(=O)[C@H](CC(C)C)NC(=O)[C@H](CO)NC(C)=O)C(=O)N[C@H](C(=O)OC)C(C)C (Ac-SLN[Pheψ(R-CH(OH)CH2N)Pro]IV-OMe) | 0.24 | –
CC[C@H](C)[C@H](NC(=O)C1CCCN1C[C@@H](O)[C@H](Cc1ccccc1)NC(=O)[C@H](CC(N)=O)NC(=O)c1ccc2ccccc2n1)C(=O)NCCc1ccccn1 (stereo partly drawn) | 13 | EC50 [2]: 0.19 µg/mL (≈ 0.248 µM); IC50 [3]: 4000 nM
CC[C@H](C)[C@H](NC(=O)C1CCCN1C[C@@H](O)[C@H](Cc1ccccc1)NC(=O)[C@H](CC(N)=O)NC(=O)[C@H](CC(C)C)NC(=O)[C@H](CO)NC(C)=O)C(=O)N[C@@H](Cc1ccc2ccccc2c1)C(=O)OC (stereo partly drawn) (Ac-SLN[Pheψ(R-CHOHCH2N)ξPro]I[2Nal]-OMe) | 5.1 | –
CC[C@H](C)[C@H](NC(=O)C1CCCN1C[C@@H](O)[C@H](Cc1ccccc1)NC(=O)[C@H](CC(N)=O)NC(=O)[C@H](CC(C)C)NC(=O)OC(C)(C)C)C(=O)N[C@H](C(=O)OC)C(C)C (stereo partly drawn) (Boc-LN[Pheψ(R-CHOHCH2N)ξPro]IV-OMe) | 66 | –
CC[C@H](C)[C@H](NC(=O)C1CCCN1C[C@@H](O)[C@H](Cc1ccccc1)NC(=O)[C@H](CC(N)=O)NC(=O)[C@H](Cc1cccc(-c2ccccc2)c1)NC(=O)OC(C)(C)C)C(=O)N[C@H](C(=O)OC)C(C)C (stereo partly drawn) (Boc-[Phe(3-Ph)]N[Pheψ(R-CHOHCH2N)ξPro]IV-OMe) | 6.8 | –
CC[C@H](C)[C@H](NC(=O)C1CCCN1C[C@@H](O)[C@H](Cc1ccccc1)NC(=O)[C@H](CC(N)=O)NC(=O)OCc1ccccc1)C(=O)NCCc1ccccn1 (stereo partly drawn) | 71 | –

Source: ChEMBL document CHEMBL1125316, “New hydroxyethylamine HIV protease inhibitors that suppress viral replication” (J Med Chem, 1992)
